Results on 5 compounds are retold here after ChEMBL document CHEMBL1275392, “Assessment of chemoselective neoglycosylation methods using chlorambucil as a model” (2010).

In one assay the test system is A549. Put plainly: Growth inhibition of human A549 cells expressing p53 after 7 days by celltiter-glo assay. It is filed as functional. The settings on record: A549, 168 h. (Cellular ATP, detected with luciferase, serves as a proxy for viable cell number.)
The subject of another assay is SK-OV-3. Put plainly: Growth inhibition of human SKOV3 cells after 7 days by celltiter-glo assay. The settings on record: SK-OV-3, 168 h. It is filed as functional.
Another assay deals with MCF7. Put plainly: Growth inhibition of human MCF7 cells after 7 days by celltiter-glo assay. The format is functional. The settings on record: MCF7, 168 h.
Assay [1] can be described thus: Growth inhibition of human p53 deficient Hep3B cells after 7 days by celltiter-glo assay. The settings on record: 168 h. The format is functional, Hep 3B2. The method, boiled down:
(§1)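 Cells seeded at 500 per well in 384-well plates. Compounds came from 30 mM DMSO stocks, serially diluted and tested in quadruplicate. Incubation was 7 d at 37 °C under 5% CO2. Calcein AM (10 μM) and EthD-1 were added, followed by a fluorescence read. CellTiter-Glo lysis was then done for 10 min at room temperature, with a luminescence read. GI50 came from curve fitting.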

Assay [2] concerns SF-268. As to the kind of experiment: Ratio of compound GI50 to chlorambucil GI50 for human SF268 cells. The format is functional.
The subject of a further assay is DU-145. As to the kind of experiment: Growth inhibition of human DU145 cells after 7 days by celltiter-glo assay. The format is functional. The settings on record: DU-145, 168 h.
For assay [3], the system named is SF-268. Put plainly: Growth inhibition of human SF268 cells after 7 days by celltiter-glo assay. It is filed as functional. The settings on record: SF-268, 168 h.
The next assay concerns HT-29. Put plainly: Growth inhibition of human HT-29 cells after 7 days by celltiter-glo assay. The format is functional. The settings on record: HT-29, 168 h.
For a further assay, the system named is HCT-15. Put plainly: Growth inhibition of human HCT15 cells after 7 days by celltiter-glo assay. It is filed as functional. The settings on record: HCT-15, 168 h.
Assay [4] in a line: Growth inhibition of human p53 deficient H1299 cells after 7 days by celltiter-glo assay. It is filed as functional. The settings on record: NCI-H1299, 168 h. The method, boiled down: as §1
The next assay deals with NCI-H460. As to the kind of experiment: Growth inhibition of human NCI-H460 cells after 7 days by celltiter-glo assay. The format is functional. The settings on record: NCI-H460, 168 h.

Bounds are passed on as bounds.

Usually GI50 stands for the concentration giving 50% growth inhibition. A lower GI50 goes with more potent growth inhibition. Consider `CON(CCCc1ccc(N(CCCl)CCCl)cc1)[C@@H]1O[C@H]2[C@H](OC(=O)[C@H]2O)[C@H]1O`, for which the GI50 was 3.7 µM in the assay with A549; 5.2 µM in the assay with SK-OV-3; 1.1 µM with MCF7; 1.3 µM in assay [1]; 1.9 µM with DU-145; 0.46 µM in the assay with SF-268 [3]. The GI50 in the assay on HT-29 was determined as 3.6 µM; in the assay with HCT-15, 0.99 µM; in assay [4], 0.4 µM; in the assay with NCI-H460, 3.8 µM. Moreover, the RatioGI50 with SF-268 [2] was 12.
As for `CON(CCCc1ccc(N(CCCl)CCCl)cc1)C1O[C@@H](CO)[C@H](O)[C@H](O)[C@@H]1O` (stereo partly specified), the GI50 in the assay on A549 was 3.5 µM; in the assay with SK-OV-3 it was 3.1 µM; in the assay with MCF7 it was 9 µM; in [1], 2.5 µM; with DU-145, 6 µM; in the assay on SF-268 [3] it was 3.2 µM. The GI50 worked out at 2.2 µM with HT-29, 1.7 µM with HCT-15, 1.3 µM in assay [4] and 10.4 µM in the assay with NCI-H460.
Regarding `CON(CCCc1ccc(N(CCCl)CCCl)cc1)C1O[C@H](CO)[C@@H](O)[C@H](O)[C@@H]1O` (stereo partly specified), the concentration for 50% growth inhibition (GI50) in the assay on A549 was determined as 3.5 µM; in the assay with SK-OV-3 it was 2.3 µM; with MCF7 it was 1.9 µM; in [1], 3.2 µM; with DU-145, 5.1 µM; with SF-268 [3] it was 1.8 µM. Also, the GI50 with HT-29 is 2.6 µM; in the assay on HCT-15, 1.9 µM; in assay [4], 1.01 µM; in the assay on NCI-H460, 7.8 µM.
For the compound `O=C(CCCc1ccc(N(CCCl)CCCl)cc1)NN[C@@H]1OC[C@@H](O)[C@H](O)[C@H]1O`, the GI50 with A549 turned out to be 14.8 µM; in the assay on SK-OV-3 it was 12 µM; in the assay with MCF7, 4.5 µM; in assay [1] it was 5.5 µM; in the assay on DU-145, 19 µM; in the assay with SF-268 [3], 2.5 µM. Further, the GI50 is 7.2 µM with HT-29, above 100 µM in the assay on HCT-15, 3.9 µM in [4] and 26 µM in the assay on NCI-H460.
In the case of `CON(CCCc1ccc(N(CCCl)CCCl)cc1)C1O[C@H](CN)[C@@H](O)[C@H](O)[C@H]1O` (stereo partly specified), the GI50 worked out at 3.7 µM in the assay on A549; 2.2 µM in the assay with SK-OV-3; 3.7 µM in the assay with MCF7; 3.5 µM in assay [1]; 2.8 µM in the assay on DU-145; 2.2 µM in the assay on SF-268 [3]. Further, the GI50 in the assay on HT-29 was 2.5 µM; with HCT-15, 1.3 µM; in assay [4], 1.1 µM; with NCI-H460, 5 µM.
